Hck-Nef inh – inhibitors of Nef-activated human Hck kinase, primary screen, biochemical, Z-Lyte FRET, 384-well, Hck-YEEI; Recombinant Hck-YEEI plus Nef, Z-Lyte FRET kinase assay; Tyrosine-protein kinase HCK (Homo sapiens), P08631; 220,000 tested, 0.68% active; inhibition, % at 20 µM;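 active = Hck-Nef kinase inhibition above about 50%, limit read from the data; inactive = inhibition below that limit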;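 note: 0% = DMSO with Hck plus Nef and 100% = Hck alone without Nef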
Runt-CBFb FRET – inhibitors of RUNX1 Runt–CBFb binding, primary screen, biochemical, FRET, Cerulean-Runt, Venus-CBFb, uHTS; inhibition, % at 20 µM; Cerulean-Runt/Venus-CBFb FRET ratio 530/480, 1 h; 220,000 tested, 0.46% active; AID 1496, 2009;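 active = inhibition over about 50% at 20 µM in the single-dose screen, limit read from the data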;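 note: 0% = DMSO wells and 100% = excess unlabeled CBFb competitor control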
Target sequence (Q01196 whole entry, looked up): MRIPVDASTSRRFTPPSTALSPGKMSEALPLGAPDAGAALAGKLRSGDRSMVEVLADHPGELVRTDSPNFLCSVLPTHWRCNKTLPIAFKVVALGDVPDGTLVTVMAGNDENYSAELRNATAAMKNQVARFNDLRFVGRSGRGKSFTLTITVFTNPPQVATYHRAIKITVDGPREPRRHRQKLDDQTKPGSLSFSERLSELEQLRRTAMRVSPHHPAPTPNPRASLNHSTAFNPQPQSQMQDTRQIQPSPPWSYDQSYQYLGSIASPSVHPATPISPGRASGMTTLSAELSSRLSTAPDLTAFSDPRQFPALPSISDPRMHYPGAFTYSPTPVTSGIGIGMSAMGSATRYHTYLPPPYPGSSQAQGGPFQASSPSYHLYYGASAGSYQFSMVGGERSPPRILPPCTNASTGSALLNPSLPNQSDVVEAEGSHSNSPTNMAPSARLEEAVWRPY
Target sequence (Q13951 whole entry, looked up): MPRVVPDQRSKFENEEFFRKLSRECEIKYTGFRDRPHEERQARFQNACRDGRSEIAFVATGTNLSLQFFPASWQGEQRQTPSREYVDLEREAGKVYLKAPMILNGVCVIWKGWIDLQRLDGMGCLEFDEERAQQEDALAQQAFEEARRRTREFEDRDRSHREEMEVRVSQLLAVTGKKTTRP
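System: Cerulean-labeled Runt domain protein | Quantity: 100 nM of each labeled protein | Schedule: 1 h compound exposure, room temperature | Detection: Fluorescence energy transfer, 422 nm excitation, 530/480 nm emission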
Runt-SMMHC FRET – inhibitors of RUNX1 Runt–CBFb-SMMHC binding, primary screen, biochemical, FRET, Cerulean-Runt, Venus-CBFb-SMMHC, uHTS; Cerulean-Runt/Venus-CBFb-SMMHC FRET ratio 530/480, 1 h; Runt-related transcription factor 1 (Homo sapiens) + Core-binding factor subunit beta …; 220,000 tested, 0.74% active; AID 1434, 2008; inhibition, % at 20 µM;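 active = mean inhibition across duplicate retests at 20 µM reaching about 50%, limit read from the data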;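 note: 0% = DMSO wells and 100% = wells with excess untagged CBFb-SMMHC; inhibitors lower the FRET ratio by blocking Runt binding to CBFb-SMMHC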
RanGTP-Impb inh – inhibitors of RanGTP-importin-beta interaction, primary screen, biochemical, FRET, CFP-Ran, YFP-importin-beta, homogeneous; cell-free CFP-Ran/YFP-importin-beta FRET ratio; 300,000 tested, 1.1% active; Ran GTPase (GTP-bound) - importin-beta complex; inhibition, % (test concentration not listed);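 active = more than half of the replicate wells show a fall in the fluorescence ratio signal beyond about 16%, limit read from the data, passing the limit was not always enough; inconclusive = exactly half of the replicate wells pass the set limit; inactive = fewer than half of replicates pass the limit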;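 note: 0% = DMSO wells and 100% = Ran loaded with GDP instead of GTP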
CaV13 FRET inh – Disruptors of the CACNA1D IQ motif to Ca2+-dependent inactivation inhibitor domain association, primary screening, Förster resonance energy transfer in intact living …. HEK cells, CFP/YFP FRET ICDI-IQ, plate reader, 10 min; percent FRET-ratio fall versus neutral wells. inhibition, % at 12.3 µM. 340,000 tested, 0.098% active;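 active = mean replicate inhibition of at least 30% and at least 1% of replicates passing that level; inconclusive = only one of the two criteria is met; inactive = neither criterion is met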;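 note: 0% = median of the neutral control wells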
* hit, by the source's call; ? = inconclusive; . = no result given. A selection: hits, their analogues and other compounds. The true share with any hit is near 1.5%.

SMILES | Hck-Nef inh | Runt-CBFb FRET | Runt-SMMHC FRET | RanGTP-Impb inh | CaV13 FRET inh
COc1cc(CC(=O)OCC(=O)NCCc2ccc(S(N)(=O)=O)cc2)cc(OC)c1OC | . | . | . | . | -2
Cc1cc(=O)oc2c3c4c(cc12)OCCN4CCC3 | 72* | 4 | . | 143* | 19
CN=c1scc(-c2ccccc2F)n1/N=C/c1ccc[nH]1 | 28 | 3 | -19 | -1 | -44
O=C(Cn1cnc2scc(-c3cccc([N+](=O)[O-])c3)c2c1=O)NCc1ccco1 | 54* | 2 | -4 | -1 | -5
COc1ccccc1C1CC(c2cccs2)=Nc2ccccc2S1 (centres undefined) | -2 | 33 | 5 | 4 | -3
COc1ccc2cc(-c3cc(C(=O)OCC(=O)NC4CCS(=O)(=O)C4)c4ccccc4n3)ccc2c1 (centres undefined) | 15 | -9 | 79* | 24* | -23
O=C(O)/C=C/c1ccc(S(=O)(=O)Nc2ccc3[nH]c(=O)[nH]c3c2)cc1 | . | . | . | 27* | -8
COc1cccc2c(=O)c3c(cnn3C)n(C)c12 | 88* | 17 | 62* | 126* | 35*
CCn1c(C)cc2c(c1=O)C(c1ccccc1)C(C(=O)OC)=C(N)O2 (centres undefined) | 3 | -2 | 1 | 42* | -3
CCN(CC)CCCNc1cc(C(F)(F)F)c(C#N)c2nc3ccccc3n12 | . | . | . | 117* | 6
Cc1oc(-c2ccc(Cl)cc2)cc1-c1nn2c(-c3ccoc3C)nnc2s1 | 59* | 32 | 18 | -2 | -8
COc1cc(/C=C/C(=O)N2C(=O)c3cccc(N)c3C2=O)cc(OC)c1OC | 2 | -26 | 33 | ? | -27
COC(=O)C1=CN(Cc2cccs2)C=C(C(=O)OC)C1c1cccc(O)c1 | 42 | 98* | 133* | 11 | -4
N#CC(C(=O)NCCc1ccccc1)c1nc2ccccc2nc1N1CCCCC1 (centres undefined) | -1 | 9 | -22 | 37* | .
CC(C)OC(=O)CC(=O)CSc1nc2c(cc1C#N)CCCCCC2 | 2 | 50 | 78* | -2 | -6
O=C(Cn1cncn1)NCCCc1ccccc1 | 12 | 2 | 0 | 4 | 3
CCOC(=O)C1=C(CSc2nc(C)ccc2C#N)OC(N)=C(C#N)C1c1cccc(OC)c1OC (centres undefined) | 0 | 24 | 8 | 18* | -4
COc1cc(/C=N/N2C(=O)CSC2=S)cc(Br)c1O | 76* | 5 | -39 | . | -3
CCOC(=O)C1C(=O)C=C(c2ccc(NS(C)(=O)=O)cc2)CC1c1ccco1 (centres undefined) | -3 | 79* | -20 | 6 | -11
Cc1ccc(C)c(S(=O)(=O)N(C)C2CCS(=O)(=O)C2)c1 (centres undefined) | . | . | . | -4 | -3
CCOc1ccc(N=c2oc3cc(O)ccc3cc2C(=O)NCC2CCCO2)cc1 (centres undefined) | 35 | 121* | 106* | 184* | 23
CC1=C(C(=O)Nc2ccccc2)C(c2ccc3c(c2)OCO3)C2=C(CCCC2=O)N1 (centres undefined) | -7 | 1 | -5 | 1 | -5
CCOC(=O)c1cc(C(=O)OCC)c2cccc(C)n2c1=O | 33 | 19 | 60 | 36* | .
O=C(O)/C(=C\c1ccc(Cl)cc1)c1ccc(S(=O)(=O)N2CCCC2)s1 | . | . | . | . | -4
COC(=O)C(Cc1ccccc1)NC(=O)CCCC(=O)NCc1cccc(OC)c1 (centres undefined) | . | . | . | 0 | -5
SMILES | Hck-Nef inh | Runt-CBFb FRET | Runt-SMMHC FRET | RanGTP-Impb inh | CaV13 FRET inh
CCN(Cc1ccccc1)C(=O)CSc1nc(C)cc(=O)[nH]1 | 5 | 1 | -1 | -1 | -4
O=C(NCC(=O)N1CCN(C(=O)c2ccccc2)CC1)c1ccc(Cl)cc1Cl | . | . | . | . | -16
Clc1ccc(-c2nc(N3CCCCC3)nc3ccccc23)cc1 | 3 | 5 | 88* | 25* | -5
CC(OC(=O)CCCN=C1NS(=O)(=O)c2ccccc21)C(=O)Nc1ccc(F)cc1Cl (centres undefined) | . | . | . | 1 | -6
Cc1ccc(S(=O)(=O)c2cc3c(=O)n4ccccc4nc3n(C)c2=N)cc1 | -2 | 97* | 62* | 174* | 80*
O=C(/C=C1\OCc2ccccc21)c1ccccc1 | . | . | . | . | -10
O=c1cc(N2CCCCC2)[nH]c(=O)n1C1CCCCC1 | 13 | 2 | -6 | 12 | -6
N#Cc1c(CSCC(=O)O)cc(=O)n2c1[nH]c1ccccc12 | 30 | 4 | 6 | -11 | -1
Cc1cccn2c(=O)c3cc(C(=O)NCC4CCCO4)c(=N)n(CC4CCCO4)c3nc12 (centres undefined) | . | . | . | 188* | 58*
CC(C)CNC(=S)N(CCCO)Cc1cc2cc3c(cc2[nH]c1=O)OCO3 | . | . | . | -5 | -20
Cn1c(NNC(=O)c2cccc3ccccc23)cc(=O)n(C)c1=O | 6 | 49 | 93* | 24* | -3
CN1CCN(C(=O)c2cc3c(ccc4ccccc43)oc2=O)CC1 | 12 | 12 | 42 | 4 | -4
O=C(O)C(Cc1ccccc1)N1C(=O)/C(=C/c2ccccc2)SC1=S (centres undefined) | 9 | 1 | -4 | 1 | -4
CC(C)(C)c1ccc(CC(=O)N2CCC2(C)C(=O)NS(=O)(=O)c2cccc(F)c2)cc1 (centres undefined) | . | . | . | . | -7
CC(=O)N1c2ccccc2C2(O)N=C(C)SC12 (centres undefined) | -1 | 20 | 52* | . | .
Cc1nc2sc(C(N)=O)c(N)c2c2c1CCCC2 | 11 | 4 | 2 | 2 | 3
CCC(=O)N1CCc2nc(-c3ccccc3)sc2C1 | . | . | . | 6 | -3
O=Cc1ccc(O)cc1O | . | . | . | 5 | .
O=C(NCCNC(=O)c1ccc(Br)o1)c1cccnc1 | . | . | . | -2 | -8
CCN(CC)c1ccc(/C=C(\C#N)C(=O)NCc2ccccc2)cc1 | 5 | 79* | 59* | 109* | .
O=C(O)c1cccc(N/N=C/c2cccnc2)c1 | 19 | -2 | 2 | 34* | 9
COc1cc(/C=C2\SC(=O)N(CCNC(=O)c3sc4cc(F)ccc4c3Cl)C2=O)cc(OC)c1OC | 55* | -21 | -54 | 1 | -5
CCCN1CCc2c(sc(NC(=S)NC(=O)c3ccccc3)c2C#N)C1 | 0 | 3 | 93* | 159* | 16
Cc1[nH]nc2c1C(c1ccc(-c3ccc(Cl)cc3)o1)C(C#N)=C(N)O2 (centres undefined) | 0 | -63 | 21 | 12 | -4
Cc1ccc(C(C)C)c(OCC(=O)N/N=C/c2ccc(S(=O)(=O)O)o2)c1 | 6 | -3 | -1 | 0 | -2

Compound activity from PubChem BioAssay.
